Measurements gathered from unrelated publications.
Compare with care: the assays were run in different laboratories.
Target: Tyrosine-protein kinase ITK/TSK (ITK, Homo sapiens, UniProt Q08881)
Sequence (Q08881 1-620, as in one of the studies): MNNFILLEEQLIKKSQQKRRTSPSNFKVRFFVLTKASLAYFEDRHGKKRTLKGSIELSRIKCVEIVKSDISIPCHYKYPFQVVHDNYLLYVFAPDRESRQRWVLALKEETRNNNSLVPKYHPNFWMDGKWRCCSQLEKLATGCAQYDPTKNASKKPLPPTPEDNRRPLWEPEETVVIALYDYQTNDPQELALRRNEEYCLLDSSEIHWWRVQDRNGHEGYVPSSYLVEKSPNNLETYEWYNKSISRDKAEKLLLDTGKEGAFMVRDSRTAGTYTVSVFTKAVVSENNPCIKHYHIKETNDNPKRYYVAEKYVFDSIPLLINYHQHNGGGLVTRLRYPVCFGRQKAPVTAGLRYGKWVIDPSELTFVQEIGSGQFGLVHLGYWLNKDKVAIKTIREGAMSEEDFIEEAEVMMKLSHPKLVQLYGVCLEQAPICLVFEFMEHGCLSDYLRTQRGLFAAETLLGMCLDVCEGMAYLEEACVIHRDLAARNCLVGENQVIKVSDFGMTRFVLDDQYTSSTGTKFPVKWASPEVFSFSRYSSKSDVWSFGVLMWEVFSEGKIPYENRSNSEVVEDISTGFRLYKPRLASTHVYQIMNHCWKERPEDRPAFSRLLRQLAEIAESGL

Compound	assay	setting	endpoint	result
O=c1[nH]c2ccccc2n1C1CCN(Cc2ccc(-c3[nH]c4cc5ncnc5cc4nc3-c3ccccc3)cc2)CC1	cell-free assay	0.5 µM	remaining signal	99.8%
Nc1ncc(-c2nc(N3CCOCC3)nc(N3CCOCC3)n2)c(C(F)F)n1	binding, competition with immobilised ligand	10 µM	remaining binding	44%
Cn1cc(-c2cc(F)cc(N3CCn4c(cc5c4CCCC5)C3=O)c2CO)cc(Nc2ccc(N3CCN(C4COC4)CC3)cn2)c1=O	enzyme activity, inhibitor	0.1 µM	inhibition	4%
CC(C)(C)c1cc(C=C(C#N)C#N)cc(Br)c1O	enzyme activity, inhibitor	0.5 µM	remaining activity	98.4%
COc1ncccc1-c1cnn2ccc(N3CCN(C(=O)OC(C)C)CC3)nc12	binding, competition with immobilised ligand	1 µM	remaining binding	100%
N#CC1(c2ccccn2)CCN(Cc2cc(C(=O)O)c(=O)n3ccccc23)CC1	cell-free assay, competition with immobilised ligand	1 µM	remaining binding	100%
Cn1cc(-c2cccc(N3CCc4c(sc5c4CC(C)(C)C5)C3=O)c2CO)cc(Nc2ccncn2)c1=O	enzyme activity, inhibitor	1 µM	inhibition	6%
Cn1cncc1[C@@](O)(COc1ccc(C#N)cc1-c1ccc(OC(F)(F)F)cc1)c1ccc(C#N)cc1	cell-free assay, competition with immobilised ligand	1 µM	remaining binding	100%
Cc1nn(C)cc1-c1nc2c(N3CCN(Cc4ccc(Cl)cc4)CC3)c(Cl)cnc2[nH]1	binding, competition with immobilised ligand	1 µM	remaining binding	100%
